“And” between values parts separate entries of the source, which are not always exact repeats. Equal values may be shown once.
What was measured:
[1] = cited from earlier work
[2] = cited from earlier work; remark: listed apart in the source
PARP = test: Western blot for PARP cleavage; type: cell-based; settings: Tu212, Tu686, MSK-LEUK1, 24 h
In short: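 Tu212, Tu686 and MSK-Leuk1 cells were treated with test compound at indicated doses for 24 h. Whole-cell lysates (20 µg protein) were run on 8–12% SDS-PAGE and transferred to PVDF. Blots were probed with a PARP antibody recognising both full-length and cleaved forms, with β-actin or GAPDH as loading control, and detected by enhanced chemiluminescence.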

Mcl-1 = test: Western blot, Mcl-1 expression; type: cell-based; settings: Tu212 and Tu686, 24 h
In short: (§1)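 Tu212 and Tu686 cells were treated with test compound at indicated doses for 24 h. Whole-cell lysates were immunoblotted for Bcl-2 family proteins (Bcl-2, Bcl-xL, Mcl-1, Bid, Bim, PUMA, NOXA), using 20 µg protein per lane on 8–12% SDS-PAGE and PVDF transfer. β-Actin or GAPDH served as loading control; detection was by enhanced chemiluminescence.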

AKT = test: Western blot, pAKT and AKT; type: cell-based; settings: Tu212, Tu686, MSK-LEUK1
Bcl-2 = test: Western blot, Bcl-2 expression; type: cell-based; settings: Tu212 and Tu686, 24 h
In short: as §1

[3] = Pharmacokinetic study, plasma LC/MS/MS; type: in vivo, A/J mice
Tu686 SCCHN xenografts = test: Nude mouse xenograft model; type: in vivo, nude mice; settings: for effect on tumor volume: 50 mg/kg i.p., once/day, five days/week, 17 days
EGFR mRNA = test: Real-time qPCR, EGFR mRNA; type: cell-based; settings: Tu212 and Tu686
Tu686 = test: SRB growth inhibition assay, Tu686; type: cell-based
In short: (§2)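 SCCHN lines were kept in DMEM/F12 (1:1) with 10% heat-inactivated FBS at 37 °C and 5% CO2; MSK-Leuk1 was kept in keratinocyte basal medium. Cells were seeded in 96-well plates, incubated overnight, then exposed for 72 h to a range of test-compound concentrations (DMSO stock diluted in RPMI, final DMSO <0.1%). Growth inhibition was read by sulforhodamine B staining, and IC50 was calculated by software.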

Tu177 = test: SRB growth inhibition assay, Tu177; type: cell-based
In short: as §2

SCCHN cell lines = test: Annexin V-PE staining for apoptosis; type: cell-based; settings: for concentration sufficient to induce ~80% apoptosis: by 48 h, annexin V-PE
AKT mRNA = test: Real-time qPCR, AKT mRNA; type: cell-based; settings: Tu212 and Tu686
FOXO1 and 3 = test: Western blot, FOXO phosphorylation; type: cell-based; settings: Tu686 cells, multiple sites
In short: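 Tu686 cells were exposed to test compound, and whole-cell lysates were probed by Western blot for phospho-FOXO1a and phospho-FOXO3a. Equal protein (20 µg) was separated on 8–12% SDS-PAGE and blotted to PVDF, with β-actin or GAPDH as loading control and enhanced chemiluminescence detection. Blots shown represent three independent experiments.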

MSK-Leuk1 = test: SRB growth inhibition assay, MSK-Leuk1; type: cell-based; settings: 72 h
In short: as §2

Bcl-xL = test: Western blot, Bcl-xL expression; type: cell-based; settings: Tu212 and Tu686, 24 h
In short: as §1

MSK cell line = test: Annexin V-PE staining for apoptosis, MSK; type: cell-based; settings: 24 h treatment
In short: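 MSK-Leuk1 premalignant cells, grown in keratinocyte basal medium, were seeded in 6-cm plates to 40–50% confluency. They were treated for 24 h with test compound at doses chosen per cell line (DMSO stock diluted in RPMI, final DMSO <0.1%). Cells were trypsinized, washed in cold PBS, stained with annexin V-PE plus 7-AAD for 15 min at room temperature, and read by flow cytometry. Three independent experiments; mean ± SD; paired two-tailed t-test versus untreated control.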

Tu212 = test: SRB growth inhibition assay, Tu212; type: cell-based
In short: as §2

[4] = Body weight and organ toxicity in xenograft study; type: in vivo; settings: 50 mg/kg i.p., 17 days
UM-22B = test: SRB growth inhibition assay, UM-22B; type: cell-based; settings: 72 h
In short: as §2

PCI-13 = test: SRB growth inhibition assay, PCI-13; type: cell-based
In short: as §2

[5] = tested on: mTOR pathway (S6 and 4EBP1); test: Western blot, mTOR pathway readouts; type: cell-based; settings: Tu212, Tu686, MSK-LEUK1
In short: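 Tu212, Tu686 and MSK-Leuk1 cells were treated with different doses of test compound. Whole-cell lysates (20 µg protein, 8–12% SDS-PAGE, PVDF) were immunoblotted for p-mTOR, p-S6, S6, p-4EBP1 and 4EBP1, with β-actin or GAPDH loading control and chemiluminescent detection. Blots shown represent three independent experiments.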

SQCCY1 = test: SRB growth inhibition assay, SQCCY1; type: cell-based
In short: as §2

Bcl-2 mRNA = test: Real-time qPCR, Bcl-2 mRNA; type: cell-based; settings: Tu212 and Tu686
In short: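 Tu212 and Tu686 cells were treated with test compound at 1 µM and 2 µM (T1) or 2 µM and 3 µM (T2), respectively. Total RNA was column-extracted, and 2 µg was reverse transcribed to cDNA. Bcl-2 mRNA was quantified by SYBR Green real-time qPCR and compared with the corresponding untreated control.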

Bim = test: Western blot, Bim expression; type: cell-based; settings: Tu212 and Tu686, 24 h
In short: as §1

EGFR = test: Western blot, pEGFR and EGFR; type: cell-based; settings: Tu212, Tu686, MSK-LEUK1
JHU022 = test: SRB growth inhibition assay, JHU022; type: cell-based
In short: as §2

Bid = test: Western blot, Bid expression; type: cell-based; settings: Tu212 and Tu686, 24 h
In short: as §1

cytochrome c = test: Cytochrome c release in the cytoplasm; type: cell-based; settings: Tu212 cells
In short: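 Tu212 cells were treated with test compound. Cytosolic and mitochondrial fractions were separated and immunoblotted for cytochrome c, with ERK as cytoplasmic control and Cox4 as mitochondrial control. Equal protein (20 µg) was run on 8–12% SDS-PAGE, transferred to PVDF and detected by enhanced chemiluminescence. Blots shown represent three independent experiments.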

886LN = test: SRB growth inhibition assay, 886LN; type: cell-based; settings: 72 h
In short: as §2

[6] = cited from earlier work; remark: listed apart in the source
[7] = tested on: premalignant (MSK-LEUK1) and malignant SCCHN cell lines; test: SRB growth inhibition assay, cell line panel; type: cell-based; settings: 72 h, read-out: IC50 values, range over the cell lines
In short: as §2

[8] = female, A/J, mouse, plasma, po, 200 mg/kg

Compound: COc1cc(/C=C/C(=O)C(=Cc2ccc(F)c(F)c2)C(=O)/C=C/c2ccc(O)c(OC)c2)ccc1O [CDF]
- accumulation in pancreatic tissue, fold higher than curcumin [1]: 10.6 fold
- systemic drug level, fold greater than curcumin [1]: 2.7 fold

Compound: O=C1/C(=C/c2ccccc2F)CNC/C1=C\c1ccccc1F [EF24]
- fold better anti-cancer efficacy than natural curcumin in vitro [2]: ~ 10 fold

Compound: COc1cc(/C=C/C(=O)/C=C/c2cc(OC)c(O)c(OC)c2)cc(OC)c1O [FLLL12]
- cleavage of PARP (PARP): markedly induced the cleavage of PARP
- expression of Mcl-1 (Mcl-1): remained mostly unchanged
- phosphorylation of AKT (AKT): inhibited the phosphorylation
- total AKT protein (AKT): inhibited
- expression of Bcl-2 protein (Bcl-2): inhibited
- AUC (0-∞) ([3]; 200 mg/kg oral): 418.5 ng·h/mL
- AUC, fold greater than curcumin ([3]; 200 mg/kg oral): 3–4 fold
- Cmax, fold greater than curcumin ([3]; 200 mg/kg oral): 4.3 fold and ~ 4.0 fold and 3–4 fold
- terminal elimination half-life (t½) ([3]; 200 mg/kg oral): 4.8 h
- Tmax ([3]; 200 mg/kg oral, DMSO/0.5% CMC, plasma): 0.5 h
- Cmax ([3]; 200 mg/kg oral, plasma): 241.5 ng/mL
- effect on tumor volume (Tu686 SCCHN xenografts): significantly reduced tumor volume
- mRNA expression of EGFR (EGFR mRNA): strongly inhibited the mRNA expression
- IC50 (Tu686; Tu686, 72 h, SRB assay): 0.68 µM
- IC50 (Tu177; Tu177, 72 h, SRB assay): 0.45 µM
- fold more potent than curcumin in inducing apoptosis (SCCHN cell lines; SCCHN cell lines): 5–10 fold
- concentration sufficient to induce ~80% apoptosis (SCCHN cell lines): 1 to 3 µM
- mRNA expression of AKT (AKT mRNA): strongly inhibited the mRNA expression
- phosphorylation of FOXO1 and 3 (FOXO1 and 3): strongly inhibited the phosphorylation
- IC50 (MSK-Leuk1; MSK-Leuk1 (premalignant), SRB assay): 0.35 µM
- expression of Bcl-xL (Bcl-xL): remained mostly unchanged
- apoptosis (MSK cell line): more than 80%
- IC50 (Tu212; Tu212, 72 h, SRB assay): 0.46 µM
- toxicity (H&E of major organs, body weight) [4]: without inducing any notable toxicity
- IC50 (UM-22B; UM-22B, SRB assay): 0.57 µM
- IC50 (PCI-13; PCI-13, 72 h, SRB assay): 0.35 µM
- phosphorylation of S6 and 4EBP1 [5]: strongly inhibited phosphorylation
- IC50 (SQCCY1; SQCCY1, 72 h, SRB assay): 1.55 µM
- expression of Bcl-2 mRNA (Bcl-2 mRNA): increased rather than decreased
- expression of Bim (Bim): increased
- phosphorylation of EGFR (EGFR): inhibited the phosphorylation
- total EGFR protein (EGFR): inhibited
- IC50 (JHU022; JHU022, 72 h, SRB assay): 0.77 µM
- expression of Bid (full length) (Bid): inhibited
- release of cytochrome c in the cytoplasm (cytochrome c): caused release of cytochrome c
- IC50 (886LN; 886LN, SRB assay): 0.72 µM

Compound: CN1C/C(=C\c2ccccn2)C(=O)/C(=C/c2ccccn2)C1 [UBS109]
- fold better anti-cancer efficacy than natural curcumin in vitro [2]: ~ 10 fold

Compound: O=C1/C(=C/c2ccccn2)CNC/C1=C\c1ccccn1 [compound 31]
- fold better anti-cancer efficacy than natural curcumin in vitro [2]: ~ 10 fold

Compound: COc1cc(/C=C/C(=O)CC(=O)/C=C/c2ccc(O)c(OC)c2)ccc1O [curcumin, reference compound]
- oral bioavailability [6]: ~ 1%
- phosphorylation of AKT (AKT): inhibited the phosphorylation
- total AKT protein (AKT): inhibited
- IC50 [7]: 4.53 to 17.4 µM
- AUC(0-inf) [3, 8]: 131 ng·h/mL
- Cmax [3, 8]: 55.6 ng/mL
- Tmax [3, 8]: 0.25 h
- half-life [3, 8]: 7.7 h
- effect on tumor volume (Tu686 SCCHN xenografts): had no effect
- efficacy in xenograft study (Tu686 SCCHN xenografts; 150 mg/kg, earlier study, data not shown): did not find any efficacy
- mRNA expression of EGFR (EGFR mRNA): strongly inhibited the mRNA expression
- IC50 (Tu686; Tu 686, 72 h): 6.7 µM
- IC50 (Tu177; 72 h): 5.25 µM
- concentration sufficient to induce ~80% apoptosis (SCCHN cell lines): 10 to 15 µM
- mRNA expression of AKT (AKT mRNA): strongly inhibited the mRNA expression
- IC50 (MSK-Leuk1): 6.81 µM
- IC50 (Tu212; TU212, 72 h): 6.97 µM
- IC50 (UM-22B): 7.76 µM
- IC50 (PCI-13; 72 h): 5.73 µM
- IC50 (SQCCY1; 72 h): 12.6 µM
- phosphorylation of EGFR (EGFR): inhibited the phosphorylation
- total EGFR protein (EGFR): inhibited
- IC50 (JHU022; 72 h): 4.53 µM
- IC50 (886LN): 17.4 µM
